According to article PMC10759213 (RSC Advances, 2024):
Like-named read-outs stand apart in the source and are kept apart here.

Legend:
[1] = molecular target: urease (Canavalia ensiformis, UniProt P07374); experiment: In vitro urease inhibition assay; format: biochemical
[2] = DPPH radical scavenging antioxidant assay; conditions: for Antioxidant activity % Inhibition ± SD: DPPH 300 μM, 37 °C, 30 minutes; for Antioxidant activity EC50: concentration required to scavenge 50% of DPPH; for Antioxidant activity (in words): DPPH
Summary of the method: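 Test sample mixed with ethanolic DPPH radical solution (300 μM before mixing), incubated at 37 °C for 30 min, and absorbance read at 515 nm. Percent radical inhibition was calculated against a DMSO negative control, with ascorbic acid as the standard. EC50 is the sample concentration (μg ml−1) needed to scavenge 50% of DPPH.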

Sequence of urease (P07374 whole entry, looked up): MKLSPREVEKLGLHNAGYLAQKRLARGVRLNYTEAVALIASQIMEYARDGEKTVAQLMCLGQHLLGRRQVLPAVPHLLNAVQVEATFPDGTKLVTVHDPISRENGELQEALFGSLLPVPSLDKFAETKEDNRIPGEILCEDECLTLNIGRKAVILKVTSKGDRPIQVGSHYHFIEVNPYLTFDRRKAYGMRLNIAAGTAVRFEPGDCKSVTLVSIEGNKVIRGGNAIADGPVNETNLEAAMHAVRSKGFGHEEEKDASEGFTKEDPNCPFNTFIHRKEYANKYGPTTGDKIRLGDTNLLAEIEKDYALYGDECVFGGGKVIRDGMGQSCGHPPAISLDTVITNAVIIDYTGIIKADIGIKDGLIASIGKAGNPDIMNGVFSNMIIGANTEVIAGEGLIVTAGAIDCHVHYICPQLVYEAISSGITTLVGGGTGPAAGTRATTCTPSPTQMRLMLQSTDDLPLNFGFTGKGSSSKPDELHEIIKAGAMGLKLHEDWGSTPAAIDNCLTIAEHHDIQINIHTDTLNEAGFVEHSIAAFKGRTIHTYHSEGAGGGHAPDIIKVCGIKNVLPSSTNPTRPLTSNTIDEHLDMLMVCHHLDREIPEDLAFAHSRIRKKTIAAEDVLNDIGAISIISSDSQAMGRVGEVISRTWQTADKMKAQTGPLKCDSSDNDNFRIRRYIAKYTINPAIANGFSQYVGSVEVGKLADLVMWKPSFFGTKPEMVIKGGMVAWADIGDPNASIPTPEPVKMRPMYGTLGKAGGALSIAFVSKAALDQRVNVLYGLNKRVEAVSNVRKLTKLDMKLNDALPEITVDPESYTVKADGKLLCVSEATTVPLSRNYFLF

| IC50 ([1]; read-out: Urease inhibition IC50 ± SD, indophenol method, 15 min at 30 °C, pH 8.2, triplicate) [µM] | Antioxidant activity EC50 [2] [µg/mL] | IC50 [1] [µM] | Structure (SMILES) | Antioxidant activity % Inhibition ± SD [2] [%] | Antioxidant activity (in words) [2] |
| --- | --- | --- | --- | --- | --- |
| – | 37.5 | – | COc1ccc(-c2nc3cc4ccccc4cc3[nH]2)cc1O [Compound 6, 2-Methoxy-5-(1H-naphtho[2,3-d]imidazol-2-yl) phenol] | 71 ± 0.01 | excellent antioxidant activity |
| – | 100 | – | CCOc1cc(-c2nc3cc4ccccc4cc3[nH]2)ccc1OC [Compound 7, 2-(3-Ethoxy-4-methoxyphenyl)-1H-naphtho[2,3-d]imidazole] | 57.8 ± 0.01 | – |
| – | – | 86.4 ± 0.78 | c1csc(-c2nc3cc4ccccc4cc3[nH]2)c1 [Compound 8, 2-(Thiophen-2-yl)-1H-naphtho[2,3-d]imidazole] | 32 ± 0.01 | – |
| – | 100 | 67.14 ± 0.67 | COc1ccc(-c2nc3cc4ccccc4cc3[nH]2)cc1OC [Compound 9, 2-(3,4-Dimethoxyphenyl)-1H-naphtho[2,3-d]imidazole] | 57.8 ± 0.02 | – |
| – | 100 | – | Oc1ccc(-c2nc3cc4ccccc4cc3[nH]2)c(O)c1O [Compound 10, 4-(1H-Naphtho[2,3-d]imidazol-2-yl)benzene-1,2,3-triol] | 57.9 ± 0.02 | – |
| – | 37.5 | 42.4 ± 0.65 | COc1ccc(Br)c(-c2nc3cc4ccccc4cc3[nH]2)c1O [Compound 11, 3-Bromo-6-methoxy-2-(1H-naphtho[2,3-d]imidazol-2-yl)phenol] | 71.1 ± 0.01 | excellent antioxidant activity |
| – | 100 | – | COc1cc(-c2nc3cc4ccccc4cc3[nH]2)c(OC)cc1Br [Compound 13, 2-(4-Bromo-2,5-dimethoxyphenyl)-1H-naphtho[2,3-d]imidazole] | 57.7 ± 0.01 | – |
| – | 75 | – | Brc1cccc(-c2nc3cc4ccccc4cc3[nH]2)c1 [Compound 15, 2-(3-Bromophenyl)-1H-naphtho[2,3-d]imidazole] | 69.3 ± 0.01 | excellent antioxidant activity |

The remaining lines, values behind:

| Structure (SMILES) | IC50 ([1]; read-out: Urease inhibition IC50 ± SD, indophenol method, 15 min at 30 °C, pH 8.2, triplicate) [µM] | Antioxidant activity EC50 [2] [µg/mL] | IC50 [1] [µM] | Antioxidant activity % Inhibition ± SD [2] [%] | Antioxidant activity (in words) [2] |
| --- | --- | --- | --- | --- | --- |
| CC(=O)NO [Acetohydroxamic acid, reference compound] | 37 | – | – | – | – |
| O=C1O[C@H]([C@@H](O)CO)C(O)=C1O [Ascorbic acid, reference compound] | – | 8.3 | – | 80 | – |
| c1ccc2cc3[nH]c(-c4c[nH]c5ccccc45)nc3cc2c1 [Compound 1, 2-(1H-Indol-3-yl)-1H-naphtho[2,3-d]imidazole] | – | 37.5 | 92.3 ± 0.2 | 71.1 ± 0.01 | excellent antioxidant activity |
| CCOc1ccc(-c2nc3cc4ccccc4cc3[nH]2)cc1OC [Compound 2, 2-(4-Ethoxy-3-methoxyphenyl)-1H-naphtho[2,3-d]imidazole] | – | – | 73.5 ± 0.65 | 43 ± 0.01 | – |
| COc1cc(-c2nc3cc4ccccc4cc3[nH]2)ccc1OC(C)=O [Compound 3, 2-Methoxy-4-(1H-naphtho[2,3-d]imidazol-2-yl)phenyl acetate] | – | 75 | 56.3 ± 0.78 | 67.4 ± 0.01 | excellent antioxidant activity |
| Oc1ccc(Cl)cc1-c1nc2cc3ccccc3cc2[nH]1 [Compound 4, 4-Chloro-2-(1H-naphtho[2,3-d]imidazol-2yl)phenol] | – | – | 34.2 ± 0.72 | 29 ± 0.01 | – |
| COc1cc(-c2nc3cc4ccccc4cc3[nH]2)cc(OC)c1O [Compound 5, 2,6-Dimethoxy-4-(1H-naphtho[2,3-d]imidazol-2-yl)phenol] | – | – | – | 12 ± 0.01 | – |
| c1ccc(-c2nc3cc4ccccc4cc3[nH]2)cc1 [Compound 12, 2-Phenyl-1H-naphtho[2,3-d]imidazole] | – | – | – | 43 ± 0.01 | – |
| Fc1cc(Br)ccc1-c1nc2cc3ccccc3cc2[nH]1 [Compound 14, 2-(4-Bromo-2-fluorophenyl)-1H-naphtho[2,3-d]imidazole] | – | – | – | 23 ± 0.01 | – |
